{"source": "paper PMC3677025", "about": "(Pharmacological research : the official journal of the …, 2012)", "key": {"EphB2": {"tested_on": "EphB2", "assay": "Ephrin-B2 Fc-induced EphB2 tyrosine phosphorylation in COS cells", "format": "cell-based", "conditions": "relative to concentrations inhibiting other Eph receptors", "procedure,_shortened": "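Cells were serum-starved 1–2 h and pretreated 15 min with test compound (DMSO ≤0.4% final). They were then stimulated 20 min with compound present: COS cells with 0.8 μg/mL ephrin-B2 Fc, and B16 melanoma cells with 1.5 μg/mL anti-Fc-preclustered ephrin-B2 Fc, or Fc control. Lysates were made in modified RIPA. EphB2 (COS; 7 μg antibody) or EphB4 (B16; 20 μg antibody) was immunoprecipitated, probed for phosphotyrosine, then reprobed for the receptor.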"}, "EphB6": {"biological_target": "EphB6", "assay": "ELISA, ephrin-B2 AP binding to immobilized EphB6 Fc", "conditions": "read-out: IC50, inhibition of ephrin binding to EphB6", "procedure,_shortened": "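Eph receptor Fc fusions were immobilized at 1 μg/ml in TBST on protein A-coated wells. Diluted ephrin AP fusion supernatant from transiently transfected HEK293 cells was added for 2 h with or without test compound; for IC50 it was at approximately 0.01 nM. Bound AP was read with p-nitrophenylphosphate, minus Fc-only background. IC50 came from a variable-slope log(inhibitor)–response fit, bottom constrained to 0.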"}, "EphA4": {"biological_target": "EphA4 (Mus musculus, UniProt Q03137)", "sequence (Q03137 20-547 limits assumed)": "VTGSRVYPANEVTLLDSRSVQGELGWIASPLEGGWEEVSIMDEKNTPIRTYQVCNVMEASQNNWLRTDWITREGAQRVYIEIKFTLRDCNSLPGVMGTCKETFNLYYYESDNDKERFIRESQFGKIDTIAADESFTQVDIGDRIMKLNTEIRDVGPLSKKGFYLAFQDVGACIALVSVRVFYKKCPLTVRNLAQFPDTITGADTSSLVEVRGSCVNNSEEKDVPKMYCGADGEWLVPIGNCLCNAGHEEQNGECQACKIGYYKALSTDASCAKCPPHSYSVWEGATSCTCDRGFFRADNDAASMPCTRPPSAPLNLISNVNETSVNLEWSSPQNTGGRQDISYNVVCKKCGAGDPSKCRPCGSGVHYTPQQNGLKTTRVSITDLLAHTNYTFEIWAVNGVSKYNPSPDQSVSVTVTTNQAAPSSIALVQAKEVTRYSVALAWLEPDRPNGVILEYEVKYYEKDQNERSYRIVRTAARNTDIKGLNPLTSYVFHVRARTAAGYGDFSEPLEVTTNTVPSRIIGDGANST", "assay": "EphA4 AP binding to immobilized KYL peptide", "procedure,_shortened": "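Biotinylated KYL peptide (biotin on the lysine of a C-terminal GSGSK linker) was captured on streptavidin-coated wells, with coating in borate buffer pH 8.7. Test compound (10 μM in 1% DMSO for screening; varied concentrations for confirmation) was added with ~0.35 nM mouse EphA4 ectodomain–AP from NIH3T3 supernatant in TBST. Bound AP was read at 405 nm with 1 mg/ml p-nitrophenylphosphate in SEAP buffer pH 9.8, minus AP-only background. Percent inhibition was taken relative to no-compound wells.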"}, "EphB4": {"biological_target": "T1, EphB4 (Homo sapiens, UniProt P54760)", "T1 sequence (P54760 16-987)": "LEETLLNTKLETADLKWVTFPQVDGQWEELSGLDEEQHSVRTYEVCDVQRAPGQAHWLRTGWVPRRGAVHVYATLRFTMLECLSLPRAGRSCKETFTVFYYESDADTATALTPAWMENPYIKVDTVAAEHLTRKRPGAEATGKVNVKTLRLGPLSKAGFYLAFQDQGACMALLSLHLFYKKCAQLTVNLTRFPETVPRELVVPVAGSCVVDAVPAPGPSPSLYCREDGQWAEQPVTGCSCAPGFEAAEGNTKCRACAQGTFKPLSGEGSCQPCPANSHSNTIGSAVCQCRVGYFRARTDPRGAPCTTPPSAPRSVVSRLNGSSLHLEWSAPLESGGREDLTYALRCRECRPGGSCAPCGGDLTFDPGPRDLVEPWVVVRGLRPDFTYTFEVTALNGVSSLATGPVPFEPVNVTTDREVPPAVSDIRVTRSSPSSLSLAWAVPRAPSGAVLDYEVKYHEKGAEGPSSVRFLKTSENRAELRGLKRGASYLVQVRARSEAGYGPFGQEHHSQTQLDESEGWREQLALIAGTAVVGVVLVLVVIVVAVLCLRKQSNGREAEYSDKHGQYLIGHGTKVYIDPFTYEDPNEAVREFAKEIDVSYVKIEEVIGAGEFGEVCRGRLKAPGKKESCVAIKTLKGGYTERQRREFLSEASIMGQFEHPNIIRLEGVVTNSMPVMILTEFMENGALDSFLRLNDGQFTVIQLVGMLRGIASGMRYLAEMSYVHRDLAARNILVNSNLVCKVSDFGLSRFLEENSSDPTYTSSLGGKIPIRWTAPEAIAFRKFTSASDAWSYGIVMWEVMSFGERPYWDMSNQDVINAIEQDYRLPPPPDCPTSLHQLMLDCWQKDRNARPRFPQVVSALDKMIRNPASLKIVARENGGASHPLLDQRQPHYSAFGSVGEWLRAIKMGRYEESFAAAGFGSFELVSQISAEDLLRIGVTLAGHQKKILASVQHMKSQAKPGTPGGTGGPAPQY", "assay": "Ephrin-B2 Fc-induced EphB4 phosphorylation in HUVECs", "format": "cell-based", "conditions": "at 50 μM", "procedure,_shortened": "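HUVECs were serum-starved 1–2 h and preincubated 15 min with 50 μM test compound (DMSO ≤0.4% final). They were then stimulated 20 min with 0.25 μg/mL ephrin-A1 Fc plus 1.5 μg/mL ephrin-B2 Fc (preclustered with 3-fold anti-Fc), or Fc, with compound present. Lysates were made in modified RIPA with NaF and pervanadate. EphA2 (1 μg antibody) and EphB4 (20 μg antibody) immunoprecipitates were immunoblotted for phosphotyrosine; lysates were probed for receptors and β-actin.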"}, "EphA2": {"biological_target": "EphA2 (Homo sapiens, UniProt P29317)", "sequence (P29317 24-976)": "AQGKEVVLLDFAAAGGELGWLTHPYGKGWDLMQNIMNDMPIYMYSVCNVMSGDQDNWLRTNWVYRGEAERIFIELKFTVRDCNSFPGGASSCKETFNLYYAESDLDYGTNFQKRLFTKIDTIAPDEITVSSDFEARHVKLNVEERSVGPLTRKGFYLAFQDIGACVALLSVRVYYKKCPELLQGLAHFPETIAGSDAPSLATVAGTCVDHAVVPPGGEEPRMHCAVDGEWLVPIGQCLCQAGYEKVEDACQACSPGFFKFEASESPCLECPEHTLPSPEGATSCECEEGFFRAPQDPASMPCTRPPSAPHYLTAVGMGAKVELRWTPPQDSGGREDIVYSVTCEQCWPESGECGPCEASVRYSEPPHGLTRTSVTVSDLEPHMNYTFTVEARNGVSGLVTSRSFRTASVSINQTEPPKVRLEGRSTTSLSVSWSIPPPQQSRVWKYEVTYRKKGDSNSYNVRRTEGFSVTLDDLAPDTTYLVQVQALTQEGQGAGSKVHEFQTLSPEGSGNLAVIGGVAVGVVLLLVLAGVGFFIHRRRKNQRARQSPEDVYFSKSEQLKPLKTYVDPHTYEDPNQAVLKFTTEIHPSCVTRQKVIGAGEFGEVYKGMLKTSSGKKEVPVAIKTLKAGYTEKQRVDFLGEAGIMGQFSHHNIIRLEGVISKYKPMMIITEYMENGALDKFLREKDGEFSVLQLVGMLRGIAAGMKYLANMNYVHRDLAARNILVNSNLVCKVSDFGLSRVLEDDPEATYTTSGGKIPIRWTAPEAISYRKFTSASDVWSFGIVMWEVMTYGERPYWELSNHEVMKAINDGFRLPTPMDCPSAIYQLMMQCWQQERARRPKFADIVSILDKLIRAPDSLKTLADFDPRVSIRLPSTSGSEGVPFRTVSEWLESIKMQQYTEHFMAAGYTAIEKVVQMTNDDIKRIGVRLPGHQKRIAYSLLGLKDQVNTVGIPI", "assay": "Ephrin-A1 Fc-induced EphA2 tyrosine phosphorylation in PC3 cells", "format": "cell-based", "conditions": "read-out: IC50, EphA2 tyrosine phosphorylation, 0.25 μg/mL ephrin-A1 Fc, ELISA", "procedure,_shortened": "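PC3 cells were serum-starved 1 h, given test compound (final DMSO ≤0.4%) for 15 min, then ephrin-A1 Fc for 20 min with compound still present. Lysis was in modified RIPA with NaF and pervanadate. Lysates were split for phospho and total EphA2 ELISA: anti-EphA2 extracellular capture, anti-phosphotyrosine or anti-cytoplasmic EphA2 detection, ABTS read at A405. IC50 was fitted to values normalized to ephrin-only cells.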"}}, "note": "Values joined by “and” are separate entries in the source; they are usually repeats but may differ in a detail not shown here. Identical values can stand only once."}
{"smiles": "O=C(Oc1cc(O)cc2c1C[C@@H](OC(=O)c1cc(O)c(O)c(O)c1)[C@@H](c1cc(O)c(O)c(O)c1)O2)c1cc(O)c(O)c(O)c1", "note": "[epigallocatechin-3,5-digallate]", "values": [{"measurement": "inhibition of EphB2 phosphorylation", "setting": "EphB2", "value": "at higher concentrations"}, {"measurement": "IC50", "setting": "EphB6", "value": "< 10", "unit": "µM"}, {"measurement": "IC50", "setting": "EphA4; read-out: IC50 ± SE EphA4 KYL", "value": "1.5 ± 0.13", "unit": "µM"}, {"measurement": "(% Inhib.) EphA4 KYL", "setting": "EphA4; screen, compounds at 10 μM", "value": 58, "unit": "%"}, {"measurement": "EphB4 phosphorylation in HUVECs", "setting": "EphB4", "value": "strongly inhibits"}, {"measurement": "IC50", "setting": "EphA2", "value": "90 µM and ~90 µM"}]}
